# High-throughput results deposited in PubChem by several laboratories.
# This is a sample that favours compounds with a hit; in the whole collection about 3.8% have one here.
# MC4R barr agon = human MC4R agonism via beta-arrestin. P32245. U2OS MC4R beta-arrestin complementation, luminescence; percent of melanotan II response, DMSO zero. activation, % at 8.9 µM. actives 0.98% (n = 360,000);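 active = activation above a per-plate cutoff, the mean activation of sample wells on that plate plus 3 SD, cut at about 8% in these data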
# Target sequence (P32245 whole entry, looked up): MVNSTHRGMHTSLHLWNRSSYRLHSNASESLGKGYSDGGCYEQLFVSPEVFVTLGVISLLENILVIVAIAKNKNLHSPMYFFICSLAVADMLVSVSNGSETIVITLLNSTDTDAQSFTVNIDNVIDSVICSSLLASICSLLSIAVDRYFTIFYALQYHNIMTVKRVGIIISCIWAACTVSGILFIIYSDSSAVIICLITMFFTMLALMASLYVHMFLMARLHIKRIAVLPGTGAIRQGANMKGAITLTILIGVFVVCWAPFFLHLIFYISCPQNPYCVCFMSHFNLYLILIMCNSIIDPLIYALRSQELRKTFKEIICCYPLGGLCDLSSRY
# TMEM16A act = activators or potentiators of mouse TMEM16A chloride channel. actives 0.3% (n = 340,000). Q8BHY3. AID 623877. B-score at 10 µM. HEK293 TMEM16A/YFP-H148Q/I152L, iodide quench fluorescence; active compounds read low;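 active = fluorescence-ratio B-score plate-corrected deviation score at least 3 library SD below zero, with starting fluorescence score within 5 deviations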;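 note: channel opened by trigger with iodide after compound preincubation; score built on the fluorescence ratio of max minus min over baseline; more negative score means more quench and so TMEM16A activation or potentiation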
# ANO1 block = inhibitors of mouse TMEM16A calcium-activated chloride channel. HEK293 TMEM16A/YFP iodide influx fluorescence, ionomycin. normalized B-score (activity score, 25-100; higher = stronger inhibition) at 10 µM. Q8BHY3. AID 588511. actives 1.2% (n = 310,000);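 active = ratio plate-corrected score three or more library SD toward inhibition, starting fluorescence score within five deviations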;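 note: score derived from kinetic fluorescence span divided by baseline fluorescence per well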
# Beta cell apopt = beta cell apoptosis inhibition; INS-1E cytokine-induced death, ATP luminescence, 48 h; percent of positive-control rescue, neutral wells zero; protection from apoptosis, % (no concentration beside the values); actives 0.8% (n = 300,000);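 active = Every replicate reaches about 75%, or at least half do and their mean reaches it too, limit read from the data; inconclusive = At least half of replicates reach the limit but their mean does not; inactive = Under half of replicates reach the limit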;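 note: 0% = cytokine-treated negative control wells and 100% = positive control rescue; higher means more ATP so stronger rescue from cytokine killing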
# CSC inhib = cancer stem cell inhibition. actives 1.1% (n = 300,000). AID 2717. inhibition, % at 7.5 µM. cancer stem cell-like cells viability, luminescence; in the data active = inhibition above about 75%; inconclusive = no clear call, values can overlap the other calls; tested in HMLE shEcad cells
# MC4R antag cAMP = antagonists of human melanocortin 4 receptor (MC4R). P32245. MC4R-expressing cells, MTII-stimulated cAMP, LANCE TR-FRET. inhibition, % at 6.5 µM. actives 0.48% (n = 360,000);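 active = inhibition above its plate's cutoff, the mean of tested wells on that plate plus 3 SD, cut at about 29% in these data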;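 note: 0% = Melanotan II alone and 100% = Melanotan II plus saturating MCL0020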
#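 System: U2OS cells stably expressing human melanocortin 4 receptor (MC4R). Reagent: Melanotan II challenge after compound preincubation. Doses: 6.5 µM. Times: 30-min compound, 1-h challenge, 1-h detection, room temperature. Measured by: TR-FRET with Eu-cAMP and labeled anti-cAMP, 671 nm. Replicates: singlicate.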
# MC4R barr conf = human MC4R beta-arrestin agonism confirmation | shares compounds with MC4R barr agon | U2OS MC4R beta-arrestin recruitment, luminescence; scaled DMSO 0%, Melanotan II 100% | activation, % at 8.9 µM | actives 31% (n = 2,400) | AID 602192;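 active = mean activation across replicates above the hit cutoff set in the earlier primary screen, cut at about 8% in these data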
# MOR DOR agonist = OPRM1-OPRD1 heterodimer agonism counter-screen; shares compounds with MC4R barr agon; U2OS PathHunter beta-arrestin, beta-gal luminescence; percent of deltorphin B response, DMSO zero; AID 602194; actives 5.8% (n = 2,400); activation, % at 9.2 µM;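 active = mean activation across replicates exceeds the hit threshold derived in the earlier primary screen, cut at about 18% in these data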;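 note: 100% = deltorphin B at 0.9 µM final and 0% = DMSO alone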
# The depositor's hits bear a star; i = inactive; ? = inconclusive; . = no result given.
SMILES,MC4R barr agon,TMEM16A act,ANO1 block,Beta cell apopt,CSC inhib,MC4R antag cAMP,MC4R barr conf,MOR DOR agonist
CCCCCCN1CCN(C2CN(Cc3ccc([N+](=O)[O-])cc3)S(=O)(=O)C2)CC1 (stereo unspecified),-1.2,.,.,.,.,-10.7,.,.
Cc1cc2oc(C(=O)Nc3ccc(S(=O)(=O)Nc4nccs4)cc3)cc(=O)c2cc1Cl,9.7*,i,i,-2.8,0.7,6.1,-2.2,1.6
Cc1cccc(OCC(=O)NNC(=O)Nc2cccc(Cl)c2)c1C,10.3*,i,i,-9.7,-11.5,-1.4,3.8,4.8
CC(=O)Nc1ccc(N=Nc2ccccc2)cc1[N+](=O)[O-],-0.8,.,.,.,.,-14.7,.,.
CCc1ccc(N=C2NC(=O)/C(=C/c3cc(OC)c(O)c(OC)c3)S2)cc1,13.6*,i,i,3.2,68.2,2.2,13.2*,6.6
COc1cc(OC)cc(C(=O)NNC(=O)CN2C(=O)NC(C)(c3ccc(C)cc3)C2=O)c1 (stereo unspecified),-1.0,i,i,2.2,-5.3,3.8,.,.
O=C(NCCC1=CCCCC1)c1cc(S(=O)(=O)N2CCOCC2)c(Cl)cc1Cl,10.1*,i,i,3.0,-9.5,5.2,0.1,4.7
Cn1cccc1C(=O)NCc1ccc(S(N)(=O)=O)cc1,-0.7,i,i,-3.0,-7.7,0.1,.,.
Cc1cc(C(C)(C)C)cc(C)c1Cn1c2[n+](c3ccc(C(F)(F)F)cc31)CCCCC2,16.7*,i,i,86.4*,19.1,2.5,15.0*,7.2
NC(=O)c1[nH]cnc1N,-1.3,i,i,2.1,1.8,16.7,.,.
CCOc1ccc(NC(=S)NC(=O)/C=C/c2ccc(OC)c(OC)c2)c([N+](=O)[O-])c1,17.3*,i,i,18.9,-9.3,-1.7,12.4*,8.7
Cc1ccc(NC(=S)NNC(=S)Nc2ccc(C)cc2)cc1,2.9,i,.,.,.,1.4,.,.
COC(=O)CC1C(=O)NCCN1C(=O)c1oc2c(C)c(C)ccc2c1C (stereo unspecified),-0.8,.,.,.,.,-5.5,.,.
COc1ccccc1C(=O)Nc1nc2ccc(S(C)(=O)=O)cc2s1,14.4*,i,i,6.7,-0.1,3.9,-0.9,3.6
C=CCNC(=S)NNc1nc2c(c(=O)[nH]1)C1(CCCCC1)Cc1ccccc1-2,14.8*,i,i,0.0,17.6,6.3,-2.6,6.5
Oc1ccc(C[C@H]2CNCCN2CC2CCCCC2)cc1,0.5,i,i,7.4,34.5,-5.1,.,.
O=C(Nc1ccc(F)cc1)c1ccc(CN2CCc3ccccc3C2)cc1,1.9,i,i,-2.4,-9.3,2.4,.,.
CCN1CCN(Cc2ccc(NC(=O)c3cc(NC(=O)C(=O)c4c[nH]c5ccccc45)cc(OC)c3)cc2C(F)(F)F)CC1,23.7*,i,i,98.5*,-2.0,3.4,22.1*,9.2
Cc1ccc(-n2c(-c3ccc(Cl)cc3)c[n+]3c2CCC3)cc1,-3.1,i,i,71.8,16.4,12.4,.,.
O=C(COC(=O)c1ccc(S(=O)(=O)N2CCCCC2)cc1)Nc1ccccc1Cl,23.2*,i,.,.,.,13.9,-0.2,2.4
COc1ccc(CC(=O)Nc2ccc(F)c(F)c2F)cc1S(=O)(=O)N1CCOCC1,0.2,i,.,-2.9,.,8.8,.,.
O=C(NNC(=O)C12CC3CC(CC(C3)C1)C2)c1cnccn1,-1.6,i,i,0.6,4.6,21.5,.,.
Cc1cc(C)nc(SCC(=O)Nc2ncc(Cc3cccc(Cl)c3)s2)n1,16.4*,i,i,8.8,17.0,2.0,7.9,3.1
COc1cc(OC)cc(C(=O)NNC(=O)CCc2nc3ccccc3c(=O)[nH]2)c1,-0.8,i,.,-0.8,.,5.7,.,.
COc1cc(OC)nc(Nc2nc(C(N)Cc3ccc(Cl)cc3)cs2)n1 (stereo unspecified),21.2*,.,.,.,.,-1.2,6.9,11.0
Clc1ccccc1/C=N/NC1=Nc2cccc3cccc1c23,18.3*,i,i,13.1,0.9,-19.0,25.2*,7.8
COc1ccccc1NC(=O)CCN1C(=O)C2C3CCC(C3)C2C1=O (stereo unspecified),-2.1,i,i,-1.3,1.9,7.8,.,.
N#Cc1ccccc1CCN1C(=O)c2ccccc2C1=O,-0.2,i,i,-5.9,-13.6,-6.5,.,.
COc1ccc2cc3cc(C(=O)NCc4cccs4)oc3nc2c1,11.1*,i,i,5.8,10.9,-5.3,6.5,8.5
